Source: PubChem BioAssay (several laboratories)
Runt-SMMHC FRET: blocks binding of human RUNX1 Runt domain to CBFb-SMMHC. Cerulean-Runt/Venus-CBFb-SMMHC FRET ratio 530/480, 1 h. Q01196+Q13951. inhibition, % at 20 µM. hit rate 0.74% among 220,000;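 active = mean inhibition across duplicate retests at 20 µM reaching about 50%, limit read from the data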;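 also: inhibitors lower the FRET ratio by blocking Runt binding to CBFb-SMMHC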
TbHK1 inh: T. brucei hexokinase 1 inhibition | hit rate 0.11% among 220,000 | recombinant TbHK1, G6PDH-coupled NADH A340 | inhibition, % at 10 µM | AID 1430;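 active = inhibition of 50% or more in the single-dose primary screen; inactive = inhibition below 50%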
Hck Nef HTS: blocks Nef-activated human Hck kinase; P08631; Recombinant Hck-YEEI plus Nef, Z-Lyte FRET kinase assay; inhibition, % at 20 µM; hit rate 0.68% among 220,000;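 active = Hck-Nef kinase inhibition above about 50%, limit read from the data; inactive = inhibition below that limit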
Target sequence (P08631 whole entry, looked up): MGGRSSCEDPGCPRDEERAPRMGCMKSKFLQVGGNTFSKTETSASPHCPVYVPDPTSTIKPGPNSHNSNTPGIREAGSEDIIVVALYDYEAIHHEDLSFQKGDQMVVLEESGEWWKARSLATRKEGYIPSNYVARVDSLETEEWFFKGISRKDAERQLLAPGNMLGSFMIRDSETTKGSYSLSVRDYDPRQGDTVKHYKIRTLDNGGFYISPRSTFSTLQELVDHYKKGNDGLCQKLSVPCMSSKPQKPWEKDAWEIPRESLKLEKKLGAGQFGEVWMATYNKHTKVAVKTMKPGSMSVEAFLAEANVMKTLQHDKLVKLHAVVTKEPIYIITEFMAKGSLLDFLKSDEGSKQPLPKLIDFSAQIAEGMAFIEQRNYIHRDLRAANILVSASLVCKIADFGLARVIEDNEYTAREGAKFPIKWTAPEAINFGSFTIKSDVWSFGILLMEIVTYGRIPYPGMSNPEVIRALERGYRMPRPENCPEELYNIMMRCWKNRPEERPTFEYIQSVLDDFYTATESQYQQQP
RanGTP-Impb inh: disruptors of Ran-importin-beta complex formation – biochemical, FRET, CFP-Ran, YFP-importin-beta, homogeneous, primary screen | cell-free CFP-Ran/YFP-importin-beta FRET ratio | inhibition, % (no concentration beside the values) | hit rate 1.1% among 300,000;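 active = more than half of the replicate wells show a fall in the fluorescence ratio signal beyond about 16%, limit read from the data, passing the limit was not always enough; inconclusive = exactly half of the replicate wells pass the set limit; inactive = fewer than half of replicates pass the limit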
Runt-CBFb FRET: blocks binding of human RUNX1 Runt domain to CBFb. Q01196+Q13951. Cerulean-Runt/Venus-CBFb FRET ratio 530/480, 1 h. inhibition, % at 20 µM. hit rate 0.46% among 220,000;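 active = inhibition over about 50% at 20 µM in the single-dose screen, limit read from the data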
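Assay system: Cerulean-tagged RUNX1 Runt domain (FRET donor) fusion protein / Amount: 100 nM each of Venus-CBFb and Cerulean-Runt domain / Medium: Tris buffer pH 7.5 with salts and BSA / Also added: Venus-CBFb 100 nM / Schedule: 1 h complex formation plus 1 h compound treatment, room temperature / Signal: FRET fluorescence / Read-out: loss of energy transfer signal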
14-3-3 Bad inh: disrupts binding of bovine 14-3-3 zeta to phospho-Bad peptide. hit rate 0.71% among 220,000. inhibition, % at 21.7 µM. P63103. TR-FRET 14-3-3zeta/Dy647-pBad peptide displacement, 1 h. AID 781;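 active = inhibition above about 70%, limit read from the data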
Target sequence (P63103 whole entry, looked up): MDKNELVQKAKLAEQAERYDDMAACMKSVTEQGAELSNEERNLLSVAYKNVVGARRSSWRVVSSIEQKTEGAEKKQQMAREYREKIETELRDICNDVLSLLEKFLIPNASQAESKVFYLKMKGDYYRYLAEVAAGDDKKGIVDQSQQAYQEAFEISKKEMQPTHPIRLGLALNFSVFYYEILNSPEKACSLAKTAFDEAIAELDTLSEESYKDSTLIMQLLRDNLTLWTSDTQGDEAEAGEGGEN
Each line names hits and unclear results; the compound was inactive in the other large screens; [ ] = another dose, or the depositor's remark. An excerpt weighted towards active compounds, which were near 2.2% of everything screened.

O=C(COC(=O)c1ccc(NS(=O)(=O)c2cccs2)cc1)NCc1ccco1	Hck Nef HTS 57
Cc1ccc(-c2ccc(/C=N\NC(=O)c3cc4c(ccc5ccccc54)o3)o2)cc1[N+](=O)[O-]	14-3-3 Bad inh 83.1[fluorescence artefact?]
O=c1cc(N2CCc3ccccc3C2)[nH]c(=O)n1-c1ccccc1Cl	RanGTP-Impb inh 79.6
CCn1nc(C)c(CNC(=O)c2cc(COc3ccc(C)nc3)on2)c1C	none (no result: Runt-SMMHC FRET, TbHK1 inh, Hck Nef HTS, Runt-CBFb FRET, 14-3-3 Bad inh)
CC(C)Cc1ccc(/C=C/C(=O)N2CCOCC2)cc1	RanGTP-Impb inh 18
CCN1CCN(c2cc(=O)n(-c3cc(Cl)ccc3C)c(=O)[nH]2)CC1	RanGTP-Impb inh 72.0
COc1cccc(/C(O)=C/c2nc3ccc(C(=O)NCCc4ccc(Cl)cc4)cc3[nH]c2=O)c1	RanGTP-Impb inh 32
Cc1cc(C)c2c(n1)SCC(=O)N2CC(=O)Nc1ccccc1Cl	none (no result: Runt-SMMHC FRET, TbHK1 inh, Hck Nef HTS, Runt-CBFb FRET, 14-3-3 Bad inh)
C/C(N)=C(/C#N)C(=O)COC(=O)CNC(=O)c1ccc(Cl)cc1Cl	RanGTP-Impb inh 37.4
O=S1(=O)CCN(Cc2ccccc2C(F)(F)F)CC1	none
CCOC(=O)c1cc2c(=O)n3ccccc3nc2n(CCCOC)c1=NC(C)=O	Hck Nef HTS 173, Runt-CBFb FRET 56 (not shown: RanGTP-Impb inh)
O=C(CS(=O)(=O)c1ccccc1)Nc1nnc(-c2cccs2)o1	none (no result: Runt-SMMHC FRET, TbHK1 inh, Hck Nef HTS, Runt-CBFb FRET, 14-3-3 Bad inh)
COc1ccc(C2C3=C(CC(C)(C)CC3=O)Nc3c2c(=O)[nH]c(=O)n3Cc2ccccc2)cc1 (stereo not given)	RanGTP-Impb inh 84, Runt-CBFb FRET 102
Cc1ccccc1C(=O)Nc1ccc(C(=O)N/N=C/c2ccc(O)c(Br)c2)cc1	none
O=c1cc(-c2ccccc2Cl)oc2c(NS(=O)(=O)c3cccs3)ccc(O)c12	none
Cn1cc(C(=O)N2CCCC(Nc3ccc(F)cc3)C2)c2ccccc21 (stereo not given)	none (no result: Runt-SMMHC FRET, TbHK1 inh, Hck Nef HTS, Runt-CBFb FRET, 14-3-3 Bad inh)
C=Cc1ccc(Cn2c(=O)n(CCCOC)c(=O)c3sccc32)cc1	none (no result: Runt-SMMHC FRET, TbHK1 inh, Hck Nef HTS, Runt-CBFb FRET, 14-3-3 Bad inh)
O=C(O/N=C1\CCS(=O)(=O)c2sccc21)C1CC1	RanGTP-Impb inh 101
Fc1ccc(NC(=S)N2CCN(c3cccc(C(F)(F)F)c3)CC2)cc1	RanGTP-Impb inh 27.0
Oc1c(C=Nc2ccccc2Cl)[nH]c2ccccc12	none
CC1CCCCC1NC(=O)CN1CCC(NC(=O)c2cccc(F)c2)CC1 (stereo not given)	none (no result: Runt-SMMHC FRET, TbHK1 inh, Hck Nef HTS, Runt-CBFb FRET, 14-3-3 Bad inh)
O=C(O)c1ccc(-n2cccc2/C=C2/NC(=O)N(c3cccc(Cl)c3)C2=O)cc1	14-3-3 Bad inh 80 (no result: RanGTP-Impb inh)
COc1ccc2nc(N3CCC(O)CC3)c(C#N)cc2c1	Runt-SMMHC FRET 75.1, RanGTP-Impb inh 50.8
Cc1ccc(C)c(Nc2ncnc3nc[nH]c23)c1	none
CCOC(=O)C1=C(C)NC2=C(C(=O)C(C(=O)OCC)C(c3ccco3)C2)C1c1ccccn1 (stereo not given)	RanGTP-Impb inh 32
Cc1ccc(F)cc1NC(=O)CSc1nnc(CNC(=O)c2ccco2)n1C	none (no result: Runt-SMMHC FRET, TbHK1 inh, Hck Nef HTS, Runt-CBFb FRET, 14-3-3 Bad inh)
O=C(c1cccc(F)c1)N1CCC(N2CCOCC2)CC1	14-3-3 Bad inh 74.2
O=c1oc2cc(O)ccc2c2oc3cc(O)ccc3c12	Runt-SMMHC FRET 56, RanGTP-Impb inh inconclusive
CC(=O)c1cccc(CN2CCN(C(C)C)C(CCO)C2)c1 (stereo not given)	none
CSc1nsc(/C=C/Nc2ccc(C(=O)O)cc2)c1C#N	none
Cc1nc2ccccc2n1CC(=O)NC1CCCC1	14-3-3 Bad inh 71
Cc1ccccc1Cn1cc(NC(=O)CCCn2nc([N+](=O)[O-])cc2C)cn1	none
O=C(CC1C(=O)NCCN1CC(c1ccccc1)c1ccccc1)NC1CC1 (stereo not given)	none
O=C(c1ccccc1Br)N1CCN(c2ccccc2)CC1	none
Cc1ccc(NC(=O)Cn2sc3nc(C)cc(C)c3c2=O)c(Cl)c1	Runt-SMMHC FRET 51
CCn1c(=O)cc(OCC(=O)N2CCN(c3cccc(C(F)(F)F)c3)CC2)c2ccccc21	RanGTP-Impb inh 30
CCOC(=O)c1cc2c(=O)n3ccccc3nc2n(C(C)C)c1=NC(=O)c1ccco1	Runt-SMMHC FRET 86, Hck Nef HTS 106
Cn1c(-c2ccc(F)cc2)cnc1NCc1cccc(F)c1	14-3-3 Bad inh 79
COCCCN(C(=S)NC(=O)C12CC3CC(CC(C3)C1)C2)c1c(N)n(Cc2ccccc2)c(=O)[nH]c1=O	none
COc1ccc(C(=O)OC(C)CN2CCN(C)CC2)cc1OC (stereo not given)	14-3-3 Bad inh 89
COC(=O)[C@H](Cc1ccccc1)NC(=O)O[C@@H]1C(=O)c2cc(Br)ccc2O[C@H]1c1cccc(OC)c1	none
COc1ccccc1/C=C/CN1CC(C)OC(C)C1 (stereo not given)	14-3-3 Bad inh 79.3
NS(=O)(=O)c1ccc(N=Nc2ccc(=O)[nH]c2O)cc1	14-3-3 Bad inh 73
Cc1ccccc1CN1CCN(Cc2ccccc2C(F)(F)F)CC1	14-3-3 Bad inh 75
CC1(C)Cc2c(sc3nc(C4CC4)n(N)c(=O)c23)CO1	Runt-CBFb FRET 97.9
Cc1ccc(N(CC(=O)N2CCCC2)S(C)(=O)=O)c(C)c1	none (no result: Runt-SMMHC FRET, TbHK1 inh, Hck Nef HTS, Runt-CBFb FRET, 14-3-3 Bad inh)
COc1ccccc1NS(=O)(=O)c1ccc(N/N=C/c2ccccc2OCC(=O)O)c([N+](=O)[O-])c1	none
CCOC(=O)c1cc(C(=O)OCC)c2cccc(C)n2c1=O	RanGTP-Impb inh 36
COc1ccc(CC(C)Nc2cccc(SC)c2)cc1 (stereo not given)	none (no result: Runt-SMMHC FRET, TbHK1 inh, Hck Nef HTS, Runt-CBFb FRET, 14-3-3 Bad inh)
O=C(O)CSc1nc2ccccc2n1C1CCCCC1	14-3-3 Bad inh 84
CCOC(=O)c1cc2c3ccccc3n(CC)c2nc1N	none
COCCCn1c(=O)/c(=C\c2ccc(OC(F)F)c(OC)c2)s/c1=C(/C#N)C(N)=O	Runt-SMMHC FRET 81
CC(C)(C)C(=O)Nc1nnc(SCC(=O)NC2CCCC2)s1	none (no result: Runt-SMMHC FRET, TbHK1 inh, Hck Nef HTS, Runt-CBFb FRET, 14-3-3 Bad inh)
CC(C)CNC(=S)N1CCN(C)CC1	14-3-3 Bad inh 81
OCCC1CN(Cc2cccc3nonc23)CCN1C1CCCCC1 (stereo not given)	none
Fc1ccccc1-c1csc(=Nc2cccnc2)n1CCCn1ccnc1	none
COc1cc(C(=O)OC(C)CN2CCN(C)CC2)cc(OC)c1OC (stereo not given)	none
Cc1ccc(-c2nc(=S)c3c(n2Cc2cccnc2)CC(C)(C)OC3)cc1	none
O=S(=O)(c1ccccc1)N1CCN(Cc2ccccc2C(F)(F)F)CC1	14-3-3 Bad inh 79 (no result: RanGTP-Impb inh)
Oc1c(N=Nc2ccccc2)sc2ccccc12	RanGTP-Impb inh 29
CCn1cc(Br)c(C(=O)N2CCN(c3ccccc3)CC2)n1	RanGTP-Impb inh inconclusive, 14-3-3 Bad inh 71.9
